Reference: ChEMBL document CHEMBL1150374, “Synthesis and anticonvulsant activity of aromatic tetramethylcyclopropanecarboxamide derivatives” (Bioorg Med Chem, 2008)
Active and inactive are the calls of the source. No cut-off for these calls is given here.

Legend:
Mus musculus [1] = test: Anticonvulsant activity against maximal electroshock-induced seizures in mouse model at 300 mg/kg, ip after 0.5 hrs; type: functional, organism-based; design: dose 300 mg/kg
Outline: (§1)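 Mice dosed intraperitoneally at 300 mg/kg, in a dosing volume of 0.01 mL per gram body weight. Seizure protection was scored at the stated time after dosing. Activity is expressed as the number of animals protected over the number tested.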

Mus musculus [2] = test: Anticonvulsant activity against maximal electroshock-induced seizures in mouse model at 300 mg/kg, ip after 4 hrs; type: functional, organism-based; design: dose 300 mg/kg; outline: as §1
Mus musculus [3] = test: Anticonvulsant activity against scMet-induced seizures in mouse model at 300 mg/kg, ip after 0.5 hrs; type: functional, organism-based; design: dose 300 mg/kg; outline: as §1
Mus musculus [4] = test: Anticonvulsant activity against scMet-induced seizures in mouse model at 300 mg/kg, ip after 4 hrs; type: functional, organism-based; design: dose 300 mg/kg; outline: as §1
Mus musculus [5] = test: Anticonvulsant activity against scMet-induced seizures in mouse model at 100 mg/kg; type: functional
Rattus norvegicus [6] = test: Anticonvulsant activity against scMet-induced seizures in orally dosed rat model; type: functional; details: po
Outline: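 Rats dosed orally in a volume of 0.04 mL per 10 g body weight. ED50 was determined with 95% confidence intervals by probit analysis.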

Mus musculus [7] = species on record: Mus musculus; test: Anticonvulsant activity against maximal electroshock-induced seizures in mouse model; type: functional
Outline: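 Compounds given ip to mice at 100 or 300 mg/kg, dosed at 0.01 mL per gram body weight. Maximal electroshock seizures were tested at 0.5, 2 and 4 h after dosing. Activity is reported as animals protected over animals tested, with neurotoxicity scored alongside.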

Rattus norvegicus [8] = test: Anticonvulsant activity against maximal electroshock-induced seizures in orally dosed rat model; type: functional; details: po
[9] = Toxicity in orally dosed rat by rotarod test; type: organism-based; details: in vivo, po
Outline: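 Rats dosed orally in a volume of 0.04 mL per 10 g body weight. Dose was varied until four points were established between the level causing no minimal motor impairment in any animal and the level at which all animals were impaired. TD50 was derived with 95% confidence intervals by probit analysis.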

Rattus norvegicus [10] = species on record: Rattus norvegicus; test: Protective index, ratio of TD50 for rat by rotarod test to ED50 for rat by MES test; type: functional
Outline: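 PI was calculated as TD50/ED50 from oral dosing in rats. Both values were derived by probit analysis.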

Mus musculus [11] = test: Anticonvulsant activity against maximal electroshock-induced seizures in mouse model at 300 mg/kg, ip after 2 hrs; type: functional, organism-based; design: dose 300 mg/kg; outline: as §1

SMILES	Activity (Mus musculus [1])	Activity (Mus musculus [2])	Activity (Mus musculus [3])	Activity (Mus musculus [4])	further results
CC1(C)C(C(=O)NCc2ccc(F)cc2)C1(C)C	inactive	inactive	inactive	inactive	
CC1(C)C(C(=O)NCc2ccc(S(N)(=O)=O)cc2)C1(C)C	inactive		inactive	inactive	
CC(C(O)c1ccccc1)N(C)C(=O)C1C(C)(C)C1(C)C (stereo unspecified)	inactive	inactive	inactive	inactive	
CCCC(CCC)C(=O)NCc1ccccc1 [VALPROYLBENZYLAMIDE]					Activity (Mus musculus [5]): 50%
CCCC(CCC)C(=O)O [VALPROIC ACID]					ED50 (Rattus norvegicus [6]): 646 mg/kg
CC1(C)C(C(=O)NCCCc2ccccc2)C1(C)C	inactive	inactive	inactive	inactive	
CC(NC(=O)C1C(C)(C)C1(C)C)c1ccccc1 (stereo unspecified)	inactive	inactive	inactive	inactive	
CCCC(CCC)C(=O)NCc1ccc(S(N)(=O)=O)cc1					ED50 (Mus musculus [7]): 16 mg/kg
NS(=O)(=O)Cc1noc2ccccc12 [ZONISAMIDE]					ED50 (Rattus norvegicus [8]): 21 mg/kg; ED50 (Rattus norvegicus [6]): > 300 mg/kg; TD50 [9]: 192 mg/kg
CC1(C)C(C(=O)NC(N)=O)C1(C)C [2,2,3,3-TETRAMETHYLCYCLOPROPANECARBONYLUREA]					ED50 (Rattus norvegicus [8]): 29 mg/kg
CC1(C)C(C(=O)NCCc2ccccc2)C1(C)C	inactive	inactive	Active	inactive	
CONC(=O)C1C(C)(C)C1(C)C					ED50 (Rattus norvegicus [6]): 35 mg/kg; PI (Rattus norvegicus [10]): 10
CC1(C)C(C(=O)Nc2ccc(S(N)(=O)=O)cc2)C1(C)C	inactive		inactive	inactive	Activity (Mus musculus [11]): Active; ED50 (Rattus norvegicus [8]): 26 mg/kg; ED50 (Rattus norvegicus [6]): > 100 mg/kg; TD50 [9]: > 500 mg/kg
CC1(C)C(C(=O)NCc2ccccc2Cl)C1(C)C	inactive	inactive	inactive	inactive	
Cc1cccc(C)c1OCC(C)N (stereo unspecified) [MEXILETINE]					ED50 (Mus musculus [7]): 10 mg/kg
CC(CNC(=O)C1C(C)(C)C1(C)C)c1ccccc1 (stereo unspecified)	inactive	inactive	inactive	inactive	
CC(=O)c1ccc(NC(=O)C2C(C)(C)C2(C)C)cc1	inactive	Active	inactive	inactive	
CC1(C)C(C(=O)NC(=O)Nc2ccccc2)C1(C)C	inactive	inactive	inactive	inactive	
Cc1cccc(C)c1OCC(C)NC(=O)C1C(C)(C)C1(C)C (stereo unspecified)	inactive	inactive	inactive	inactive	
CC1(C)C(C(=O)NCCc2c[nH]c3ccccc23)C1(C)C	inactive	inactive	inactive	inactive	
CC1(C)C(C(=O)NCc2ccccc2)C1(C)C	Active	inactive	Active	inactive	
CC1(C)C(C(=O)Nc2cc(Cl)c(S(N)(=O)=O)cc2S(N)(=O)=O)C1(C)C	inactive	inactive	inactive	inactive	
CC1(C)C(C(=O)Nc2ccccc2)C1(C)C	inactive	inactive	inactive	inactive	
